Test results: ChEMBL document CHEMBL4689842, “EUbOPEN Chemogenomics Library wave 1” (2021)

Test system: U2OS
Test: Multiplex assay against U2OS
Assay type: toxicity, cell-based
Conditions: human
Procedure, shortened: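 At seeding, live cells were stained with Hoechst33342, BioTracker Green Microtubule Cytoskeleton Dye, MitoTracker Red and Annexin V Alexa Fluor 680. After compound addition they were imaged on a CQ1 microscope at 37°C and 5% CO2, and CellPathfinder machine-learning gating sorted them into Hoechst high-intensity objects or normal cells, with normal cells further split into healthy, pyknosed or fragmented nuclei and pyknosed cells into mitotic or apoptotic. Tubulin, mitochondrial-mass and membrane-permeability phenotypes are given as per cents of cells with healthy nuclei.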

[1] = 12 h, 1 µM, compound concentration 1 uM, replicate 1
[2] = 12 h, 1 µM, compound concentration 1 uM, replicate 2
[3] = 12 h, 10 µM, compound concentration 10 uM, replicate 1
[4] = 12 h, 10 µM, compound concentration 10 uM, replicate 2
[5] = 24 h, 1 µM, compound concentration 1 uM, replicate 1
[6] = 24 h, 1 µM, compound concentration 1 uM, replicate 2
[7] = 24 h, 10 µM, compound concentration 10 uM, replicate 1
[8] = 24 h, 10 µM, compound concentration 10 uM, replicate 2
[9] = 48 h, 1 µM, compound concentration 1 uM, replicate 1
[10] = 48 h, 1 µM, compound concentration 1 uM, replicate 2
[11] = 48 h, 10 µM, compound concentration 10 uM, replicate 1
[12] = 48 h, 10 µM, compound concentration 10 uM, replicate 2

CN(C)C(=O)C(CCN1CCC(O)(c2ccc(Cl)cc2)CC1)(c1ccccc1)c1ccccc1.Cl [LOPERAMIDE HYDROCHLORIDE]
Population Apoptotic (%) [1]: 37% | Population Fragmented Nuclei (%) [1]: 11% | Population Healthy Nuclei (%) [1]: 69% | Population Hoechst High Intensity Objects (%) [1]: 4% | Population Membrane Permeable-Phenotype (%) [1]: 5% | Population Mitochondria Different-Phenotype (%) [1]: 82% | Population Mitotic Cells (%) [1]: 62% | Population Normal (%) [1]: 95% | Population Pyknosed Nuclei (%) [1]: 19% | Population Tubulin-Different-Phenotype (%) [1]: 87% | Total Cell Count [1]: 181 | Population Apoptotic (%) [2]: 25% | Population Fragmented Nuclei (%) [2]: 5% | Population Healthy Nuclei (%) [2]: 88% | Population Hoechst High Intensity Objects (%) [2]: 7% | Population Membrane Permeable-Phenotype (%) [2]: 11% | Population Mitochondria Different-Phenotype (%) [2]: 90% | Population Mitotic Cells (%) [2]: 75% | Population Normal (%) [2]: 92% | Population Pyknosed Nuclei (%) [2]: 6% | Population Tubulin-Different-Phenotype (%) [2]: 65% | Total Cell Count [2]: 55 | Population Apoptotic (%) [3]: 66% | Population Fragmented Nuclei (%) [3]: 16% | Population Healthy Nuclei (%) [3]: 42% | Population Hoechst High Intensity Objects (%) [3]: 5% | Population Membrane Permeable-Phenotype (%) [3]: 77% | Population Mitotic Cells (%) [3]: 33% | Population Normal (%) [3]: 95% | Population Pyknosed Nuclei (%) [3]: 40% | Total Cell Count [3]: 129 | Population Apoptotic (%) [4]: 82% | Population Fragmented Nuclei (%) [4]: 8% | Population Healthy Nuclei (%) [4]: 48% | Population Hoechst High Intensity Objects (%) [4]: 6% | Population Membrane Permeable-Phenotype (%) [4]: 94% | Population Mitochondria Different-Phenotype (%) [4]: 100% | Population Mitotic Cells (%) [4]: 17% | Population Normal (%) [4]: 93% | Population Pyknosed Nuclei (%) [4]: 43% | Population Tubulin-Different-Phenotype (%) [4]: 100% | Total Cell Count [4]: 64 | Population Apoptotic (%) [5]: 60% | Population Fragmented Nuclei (%) [5]: 10% | Population Healthy Nuclei (%) [5]: 74% | Population Hoechst High Intensity Objects (%) [5]: 5% | Population Membrane Permeable-Phenotype (%) [5]: 6% | Population Mitochondria Different-Phenotype (%) [5]: 84% | Population Mitotic Cells (%) [5]: 40% | Population Normal (%) [5]: 94% | Population Pyknosed Nuclei (%) [5]: 14% | Population Tubulin-Different-Phenotype (%) [5]: 75% | Total Cell Count [5]: 222 | Population Apoptotic (%) [6]: 53% | Population Fragmented Nuclei (%) [6]: 5% | Population Healthy Nuclei (%) [6]: 71% | Population Hoechst High Intensity Objects (%) [6]: 4% | Population Membrane Permeable-Phenotype (%) [6]: 16% | Population Mitochondria Different-Phenotype (%) [6]: 89% | Population Mitotic Cells (%) [6]: 46% | Population Normal (%) [6]: 95% | Population Pyknosed Nuclei (%) [6]: 22% | Population Tubulin-Different-Phenotype (%) [6]: 62% | Total Cell Count [6]: 68 | Population Apoptotic (%) [7]: 92% | Population Fragmented Nuclei (%) [7]: 23% | Population Healthy Nuclei (%) [7]: 18% | Population Hoechst High Intensity Objects (%) [7]: 4% | Population Membrane Permeable-Phenotype (%) [7]: 92% | Population Mitochondria Different-Phenotype (%) [7]: 100% | Population Mitotic Cells (%) [7]: 7% | Population Normal (%) [7]: 95% | Population Pyknosed Nuclei (%) [7]: 57% | Population Tubulin-Different-Phenotype (%) [7]: 100% | Total Cell Count [7]: 146 | Population Apoptotic (%) [8]: 98% | Population Fragmented Nuclei (%) [8]: 10% | Population Healthy Nuclei (%) [8]: 26% | Population Hoechst High Intensity Objects (%) [8]: 10% | Population Membrane Permeable-Phenotype (%) [8]: 86% | Population Mitochondria Different-Phenotype (%) [8]: 95% | Population Mitotic Cells (%) [8]: 1% | Population Normal (%) [8]: 89% | Population Pyknosed Nuclei (%) [8]: 62% | Population Tubulin-Different-Phenotype (%) [8]: 95% | Total Cell Count [8]: 70 | Population Apoptotic (%) [9]: 60% | Population Fragmented Nuclei (%) [9]: 6% | Population Healthy Nuclei (%) [9]: 78% | Population Hoechst High Intensity Objects (%) [9]: 6% | Population Mitochondria Different-Phenotype (%) [9]: 72% | Population Mitotic Cells (%) [9]: 40% | Population Normal (%) [9]: 93% | Population Pyknosed Nuclei (%) [9]: 15% | Population Tubulin-Different-Phenotype (%) [9]: 59% | Total Cell Count [9]: 345 | Population Apoptotic (%) [10]: 61% | Population Fragmented Nuclei (%) [10]: 7% | Population Healthy Nuclei (%) [10]: 68% | Population Hoechst High Intensity Objects (%) [10]: 3% | Population Membrane Permeable-Phenotype (%) [10]: 8% | Population Mitochondria Different-Phenotype (%) [10]: 65% | Population Mitotic Cells (%) [10]: 38% | Population Normal (%) [10]: 96% | Population Pyknosed Nuclei (%) [10]: 23% | Population Tubulin-Different-Phenotype (%) [10]: 47% | Total Cell Count [10]: 118 | Population Apoptotic (%) [11]: 98% | Population Fragmented Nuclei (%) [11]: 33% | Population Healthy Nuclei (%) [11]: 5% | Population Hoechst High Intensity Objects (%) [11]: 9% | Population Membrane Permeable-Phenotype (%) [11]: 100% | Population Mitochondria Different-Phenotype (%) [11]: 100% | Population Mitotic Cells (%) [11]: 1% | Population Normal (%) [11]: 90% | Population Pyknosed Nuclei (%) [11]: 61% | Population Tubulin-Different-Phenotype (%) [11]: 100% | Total Cell Count [11]: 177 | Population Apoptotic (%) [12]: 100% | Population Fragmented Nuclei (%) [12]: 21% | Population Healthy Nuclei (%) [12]: 30% | Population Hoechst High Intensity Objects (%) [12]: 21% | Population Membrane Permeable-Phenotype (%) [12]: 95% | Population Mitotic Cells (%) [12]: 0% | Population Normal (%) [12]: 78% | Population Pyknosed Nuclei (%) [12]: 48% | Total Cell Count [12]: 92

O=C(Nc1ccc(-c2ccnc(Nc3ccc(N4CCOCC4)cc3)n2)cc1)[C@@H]1CCCN1
Population Apoptotic (%) [1]: 45% | Population Fragmented Nuclei (%) [1]: 11% | Population Healthy Nuclei (%) [1]: 76% | Population Hoechst High Intensity Objects (%) [1]: 3% | Population Membrane Permeable-Phenotype (%) [1]: 6% | Population Mitochondria Different-Phenotype (%) [1]: 10% | Population Mitotic Cells (%) [1]: 55% | Population Normal (%) [1]: 96% | Population Pyknosed Nuclei (%) [1]: 11% | Population Tubulin-Different-Phenotype (%) [1]: 16% | Total Cell Count [1]: 100 | Population Apoptotic (%) [2]: 33% | Population Fragmented Nuclei (%) [2]: 13% | Population Hoechst High Intensity Objects (%) [2]: 7% | Population Membrane Permeable-Phenotype (%) [2]: 4% | Population Mitotic Cells (%) [2]: 66% | Population Normal (%) [2]: 92% | Population Pyknosed Nuclei (%) [2]: 10% | Population Tubulin-Different-Phenotype (%) [2]: 10% | Total Cell Count [2]: 65 | Population Apoptotic (%) [3]: 62% | Population Fragmented Nuclei (%) [3]: 13% | Population Healthy Nuclei (%) [3]: 66% | Population Hoechst High Intensity Objects (%) [3]: 7% | Population Membrane Permeable-Phenotype (%) [3]: 12% | Population Mitochondria Different-Phenotype (%) [3]: 74% | Population Mitotic Cells (%) [3]: 37% | Population Normal (%) [3]: 92% | Population Pyknosed Nuclei (%) [3]: 20% | Population Tubulin-Different-Phenotype (%) [3]: 97% | Total Cell Count [3]: 176 | Population Apoptotic (%) [4]: 77% | Population Fragmented Nuclei (%) [4]: 7% | Population Healthy Nuclei (%) [4]: 77% | Population Hoechst High Intensity Objects (%) [4]: 5% | Population Membrane Permeable-Phenotype (%) [4]: 8% | Population Mitochondria Different-Phenotype (%) [4]: 28% | Population Mitotic Cells (%) [4]: 22% | Population Normal (%) [4]: 94% | Population Pyknosed Nuclei (%) [4]: 14% | Population Tubulin-Different-Phenotype (%) [4]: 44% | Total Cell Count [4]: 65 | Population Apoptotic (%) [5]: 41% | Population Fragmented Nuclei (%) [5]: 8% | Population Healthy Nuclei (%) [5]: 76% | Population Hoechst High Intensity Objects (%) [5]: 3% | Population Membrane Permeable-Phenotype (%) [5]: 7% | Population Mitochondria Different-Phenotype (%) [5]: 9% | Population Mitotic Cells (%) [5]: 58% | Population Normal (%) [5]: 96% | Population Pyknosed Nuclei (%) [5]: 15% | Population Tubulin-Different-Phenotype (%) [5]: 10% | Total Cell Count [5]: 90 | Population Apoptotic (%) [6]: 60% | Population Fragmented Nuclei (%) [6]: 7% | Population Healthy Nuclei (%) [6]: 85% | Population Hoechst High Intensity Objects (%) [6]: 6% | Population Membrane Permeable-Phenotype (%) [6]: 3% | Population Mitochondria Different-Phenotype (%) [6]: 19% | Population Mitotic Cells (%) [6]: 40% | Population Normal (%) [6]: 93% | Population Pyknosed Nuclei (%) [6]: 7% | Total Cell Count [6]: 63 | Population Apoptotic (%) [7]: 60% | Population Fragmented Nuclei (%) [7]: 12% | Population Healthy Nuclei (%) [7]: 65% | Population Hoechst High Intensity Objects (%) [7]: 7% | Population Membrane Permeable-Phenotype (%) [7]: 17% | Population Mitochondria Different-Phenotype (%) [7]: 80% | Population Mitotic Cells (%) [7]: 39% | Population Normal (%) [7]: 92% | Population Pyknosed Nuclei (%) [7]: 21% | Population Tubulin-Different-Phenotype (%) [7]: 97% | Total Cell Count [7]: 198 | Population Apoptotic (%) [8]: 58% | Population Fragmented Nuclei (%) [8]: 18% | Population Healthy Nuclei (%) [8]: 64% | Population Hoechst High Intensity Objects (%) [8]: 1% | Population Membrane Permeable-Phenotype (%) [8]: 13% | Population Mitochondria Different-Phenotype (%) [8]: 17% | Population Mitotic Cells (%) [8]: 41% | Population Normal (%) [8]: 98% | Population Pyknosed Nuclei (%) [8]: 17% | Population Tubulin-Different-Phenotype (%) [8]: 22% | Total Cell Count [8]: 72 | Population Apoptotic (%) [9]: 36% | Population Fragmented Nuclei (%) [9]: 5% | Population Hoechst High Intensity Objects (%) [9]: 1% | Population Membrane Permeable-Phenotype (%) [9]: 4% | Population Mitochondria Different-Phenotype (%) [9]: 8% | Population Mitotic Cells (%) [9]: 63% | Population Normal (%) [9]: 98% | Population Pyknosed Nuclei (%) [9]: 13% | Population Tubulin-Different-Phenotype (%) [9]: 13% | Total Cell Count [9]: 94 | Population Apoptotic (%) [10]: 0% | Population Fragmented Nuclei (%) [10]: 10% | Population Healthy Nuclei (%) [10]: 80% | Population Hoechst High Intensity Objects (%) [10]: 5% | Population Membrane Permeable-Phenotype (%) [10]: 5% | Population Mitochondria Different-Phenotype (%) [10]: 12% | Population Mitotic Cells (%) [10]: 100% | Population Normal (%) [10]: 94% | Population Pyknosed Nuclei (%) [10]: 9% | Population Tubulin-Different-Phenotype (%) [10]: 16% | Total Cell Count [10]: 61 | Population Apoptotic (%) [11]: 67% | Population Fragmented Nuclei (%) [11]: 24% | Population Healthy Nuclei (%) [11]: 48% | Population Hoechst High Intensity Objects (%) [11]: 6% | Population Membrane Permeable-Phenotype (%) [11]: 18% | Population Mitochondria Different-Phenotype (%) [11]: 53% | Population Mitotic Cells (%) [11]: 32% | Population Normal (%) [11]: 93% | Population Pyknosed Nuclei (%) [11]: 26% | Population Tubulin-Different-Phenotype (%) [11]: 86% | Total Cell Count [11]: 289 | Population Apoptotic (%) [12]: 60% | Population Fragmented Nuclei (%) [12]: 9% | Population Healthy Nuclei (%) [12]: 70% | Population Hoechst High Intensity Objects (%) [12]: 8% | Population Membrane Permeable-Phenotype (%) [12]: 28% | Population Mitochondria Different-Phenotype (%) [12]: 32% | Population Mitotic Cells (%) [12]: 40% | Population Normal (%) [12]: 91% | Population Pyknosed Nuclei (%) [12]: 20% | Population Tubulin-Different-Phenotype (%) [12]: 23% | Total Cell Count [12]: 125
